# Screening data as filed in PubChem BioAssay.
# In the library only some 1.4% were active in any assay of this set; here they are far more common.
# Apaf-1 inh: blocks human Apaf-1 apoptosome activity | reconstituted apoptosome caspase-3 activity, DEVD-Rh110 fluorescence | inhibition, % at 20 µM | O14727 | 330,000 tested, 0.71% active; active = inhibition of at least 40% at 20 µM
#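 System: reconstituted apoptosome with Apaf-1, cytochrome c, caspase-9, procaspase-3, dATP; Signal: Rh110 fluorescence intensity; Schedule: 30 min compound preincubation, 50 min activation, room temperature; Reagent: cytochrome c trigger plus (Z-DEVD)2-Rh110 caspase-3 substrate.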
# GSTO1 inh: counter-screen for RBBP9 inhibitors: inhibitors of human GSTO1; P78417; recombinant GSTO1, activity-based probe fluorescence polarization; inhibition, % at 5.96 µM; 300,000 tested, 1.1% active; AID 1974;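 active = inhibition above the campaign mean inhibition plus 3 SD, cut at about 35% in these data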
# Target sequence (P78417 whole entry, looked up): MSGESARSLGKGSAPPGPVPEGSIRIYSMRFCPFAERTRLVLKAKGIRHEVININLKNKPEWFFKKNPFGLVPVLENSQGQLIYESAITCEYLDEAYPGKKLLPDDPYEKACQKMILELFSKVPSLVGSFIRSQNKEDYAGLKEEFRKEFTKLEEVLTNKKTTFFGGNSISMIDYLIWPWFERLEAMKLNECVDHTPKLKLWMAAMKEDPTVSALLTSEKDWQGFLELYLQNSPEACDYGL
# UBC9 SUMO inh: inhibitors of human SUMOylation (UBC9). P63279. inhibition, % at 35 µM. 290,000 tested, 0.36% active. AID 2006. HTRF SUMOylation assay, SAE1/SAE2 + UBC9, in vitro; in the data active = inhibition above about 50%, passing the limit was not always enough
# Target sequence (P63279 whole entry, looked up): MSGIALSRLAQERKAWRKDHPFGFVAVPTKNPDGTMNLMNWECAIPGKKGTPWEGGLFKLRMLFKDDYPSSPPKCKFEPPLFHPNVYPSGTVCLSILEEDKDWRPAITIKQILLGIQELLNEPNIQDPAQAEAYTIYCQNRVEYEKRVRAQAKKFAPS
# Redox H2O2 prof: compounds producing H2O2 with reducing agent – biochemical, NIH compound library profiling, artefact control for MLSCN library redox annotation, primary screen. DTT-dependent redox cycling H2O2, phenol red/HRP absorbance; 100% = 100 µM peroxide control, 0% = buffer. activation, % at 10 µM. 200,000 tested, 0.03% active. AID 878;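 active = activation of at least 50% relative to the plate's high and low controls in the primary single-dose screen; inactive = activation below 50%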;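 note: compound incubated with DTT at 0.8 mM final as the reducing agent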
# HKDC1 inhibitor: blocks human hexokinase HKDC1 activity | recombinant HKDC1, G6PDH/diaphorase resazurin coupled fluorescence | Q2TB90 | 340,000 tested, 0.16% active | inhibition, % at 20 µM;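 active = inhibition above about 35% when tested at 20 µM, limit read from the data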
#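 test system = in-house recombinant HK5 (HKDC1) enzyme | amount = HKDC1 at 5 µg/mL | control set = DMSO-enzyme wells negative, buffer-substituted wells positive | compound = one dose of 20 µM, 1% DMSO | schedule = reaction time 90 min, room temperature, protected from light | technique = resorufin fluorescence at 613 nm | reagent = glucose with 1 mM ATP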
# GSTO1 confirm: GSTO1 (human) inhibition, confirmation | shares compounds with GSTO1 inh | recombinant GSTO1, probe fluorescence polarization | inhibition, % at 5.96 µM | 2,400 tested, 54% active | AID 2176;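 active = inhibition above the primary screen's cutoff, its mean inhibition plus 3 SD, cut at about 35% in these data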;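 note: loss of polarization as inhibitors block binding of rhodamine sulfonate ester activity probe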
# GSTO1 recomb ABPP: GSTO1 (human) inhibition by gel ABPP | recombinant GSTO1, gel ABPP SE-Rh probe fluorescence | AID 463110 | 130 tested, 30% active | shares compounds with GSTO1 inh | inhibition, % at 1 µM;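 active = inhibition of the enzyme GSTO1 above about 75%, limit read from the data; inactive = inhibition below that limit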
# Hits are given with their value; - = inactive; . = no result given.
SMILES,Apaf-1 inh,GSTO1 inh,UBC9 SUMO inh,Redox H2O2 prof,HKDC1 inhibitor,GSTO1 confirm,others
COc1ccc(N(C(=O)CCl)C(C(=O)NCCc2ccccc2)c2cccs2)cc1 (configuration not stated),.,93,-,-,-,98,GSTO1 recomb ABPP=94
CC[n+]1ccc(C[n+]2ccccc2)c2ccccc21,.,49,-,-,-,-,
Cc1ccc(S(=O)(=O)Cn2nnnc2C(C(C)C)N2CCC(O)CC2)cc1 (configuration not stated),-,-,-,.,-,.,
O=C(N/N=C/c1cc(Br)c(Br)o1)c1cccnc1,-,44,-,-,-,-,
CCC(CNc1cc(OC)cc2cccnc12)NC1CCCCC1 (configuration not stated),.,80,102,.,-,-,
COc1ccc(NC(=O)C2=NN(c3ccccc3)C(=O)CC2)cn1,-,.,.,.,-,.,
CCCCn1c(N)c(N(CCOC)C(=O)C(C)N2C(=O)c3ccccc3C2=O)c(=O)[nH]c1=O (configuration not stated),-,67,.,.,-,-,
CCCC(C(=O)NC(C)(C)CC)N(Cc1ccco1)C(=O)CNS(=O)(=O)c1ccccc1 (configuration not stated),-,-,-,.,-,.,
Cc1n[nH]c(=S)n1/N=C/c1c(O)ccc2ccccc12,-,59,-,.,-,-,
O=c1c2c([N+](=O)[O-])cc([N+](=O)[O-])cc2sn1Cc1ccccc1,-,-,-,.,-,.,
COc1ccc2nc(N3C(=O)/C(=C/c4ccccc4)NC3=S)sc2c1,-,42,-,-,-,56,
Cc1ccc(C2CC(c3cccs3)=NN2C(=O)CCl)cc1 (configuration not stated),-,87,-,.,-,97,
CCN(CC)S(=O)(=O)c1ccc(NS(=O)(=O)c2ccc3oc(=O)[nH]c3c2)cc1,-,44,-,.,-,58,
CCC[C@@H](CN1CCC[C@H]1CN1C(N)=NC[C@H]1C(C)C)N1C[C@@H]([C@H](C)CC)N(CCCC2CCCC2)C1=N,-,.,.,.,-,.,
Cc1ccc(S(=O)(=O)N2CCN(CC(=O)N/N=C\c3ccc(O)c(O)c3)CC2)cc1,-,46,-,.,-,-,
O=C(Nc1ccccc1O)c1cc(S(=O)(=O)N2CCOCC2)ccc1Cl,-,-,-,-,-,.,
O=C1CC(O)(C(F)F)Oc2ccc3ccccc3c21 (configuration not stated),-,51,-,-,-,44,
O=C1c2c(O)cccc2Cc2cccc(O)c21,-,45,.,.,-,-,
CCCCCCCN(C(=O)CCl)c1cccc(C)c1,-,97,-,-,-,96,GSTO1 recomb ABPP=-
Cc1nc2ccccc2c(=O)n1/N=C/c1c(O)ccc2ccccc12,-,63,-,-,-,-,
Cc1cc(C)n2nc(SCc3cccc(F)c3)nc2n1,-,-,-,.,-,.,
O=[N+]([O-])c1ccc(Cl)c(/C=N/n2c(-c3ccncc3)n[nH]c2=S)c1,-,50,-,.,-,-,
Cc1cc(C)c(NC(=S)NCC2CCN(C(C)c3ccccc3)C2)c(C)c1 (configuration not stated),-,-,-,-,-,.,
CCOc1ccc2nc(N3C(=O)/C(=C/c4ccccc4)NC3=S)sc2c1,-,59,-,-,-,55,
COc1ccc(/C=C2\C(=O)ON=C2c2ccccc2)cc1,-,-,-,.,-,.,
SMILES,Apaf-1 inh,GSTO1 inh,UBC9 SUMO inh,Redox H2O2 prof,HKDC1 inhibitor,GSTO1 confirm,others
Cn1c(=O)c2c(nc(NCc3ccccc3)n2C)n(C)c1=O,-,-,-,-,-,.,
O=C(CN1C(=O)NC2(CCOc3ccccc32)C1=O)NCC(F)(F)F (configuration not stated),-,-,-,.,-,.,
O=C(CSc1nnc(-c2ccc(Cl)cc2Cl)n1C1CCCCC1)NC1CCS(=O)(=O)C1 (configuration not stated),-,45,-,-,-,-,
COc1cc2c(cc1NC(=O)CSc1nnc(Cc3cccs3)n1C)oc1ccccc12,-,46,-,-,-,-,
CCCc1ccc2oc(C(=O)NCCc3cnn(C)c3)c(C)c2c1,-,-,-,.,-,.,
C[C@H](NCc1c[nH]c2ccccc12)c1ccccc1,-,-,-,.,-,.,
CCc1cccc2c(C(=O)COC(=O)c3ccc([N+](=O)[O-])s3)c[nH]c12,-,53,-,-,-,-,
Cc1ccc(C2C(C#N)=C(N)Oc3n[nH]c(-c4cccs4)c32)cc1 (configuration not stated),-,40,-,-,-,-,
CCCCN1C(=S)NC[C@@H]1c1ccccc1,-,-,-,-,-,.,
C[C@@H]1ON(C)[C@H]2C[C@H]3c4cc(-c5cccc(F)c5)ccc4CCN3C(=O)[C@@H]12,.,.,.,.,-,.,
COCCn1c(C)cc(C(=O)CN2C(=O)NC3(CCCCCC3)C2=O)c1C,-,.,.,.,-,.,
CC(C)N=C(N)N=C(N)Nc1ccc(Cl)cc1,-,-,.,.,-,.,
O=c1c2c([N+](=O)[O-])cc([N+](=O)[O-])cc2sn1-c1ccc(Br)cc1,-,38,-,-,-,-,
N=C1CCC(=N)c2c1c(O)c1ccccc1c2O,77,77,63,.,-,77,
CC1=NN(c2ccccc2)C(=O)/C1=C/c1cc2cc(C)ccc2nc1N1CCCCC1,94,68,-,-,.,-,
CCCCCCN(C(=O)CCl)c1ccccc1,-,83,-,.,-,97,GSTO1 recomb ABPP=83
O=C(CCCCCNC(=O)N1CCn2c1nc1ccccc12)N[C@@H](Cc1ccccc1)C(=O)O,-,-,-,.,-,.,
COc1ccccc1CNC(=O)c1oc2ccccc2c1C,-,-,-,.,-,.,
CCOc1cccc(CNc2ccc(O)cc2)c1OCc1ccc(Cl)cc1Cl,-,78,-,-,-,-,
OC(CCc1cccc(Cl)c1)c1cccs1 (configuration not stated),-,-,-,.,-,.,
COc1ccc(C(=O)N/N=C/c2ccc3cccc(O)c3n2)cc1,-,41,-,-,-,-,
Cc1ccc2nc(N(CCCN(C)C)C(=O)c3ccc4c(c3)CCCC4)sc2c1,-,-,-,-,-,.,
COc1cccc(NC(=O)CN2C(=O)CSc3ccc(S(=O)(=O)N4CCCCC4)cc32)c1,-,-,.,.,-,.,
